The values below come from ChEMBL document CHEMBL1147842, “Novel 1,4-benzodiazepine derivatives with antiproliferative properties on tumor cell lines” (Bioorg Med Chem Lett, 2007).

pIC50: −log10 of the molar value. Active and inactive are the calls of the source. The calls are words filed in the database; no cut-off is given here. Bounds are passed on as bounds.

Common to all, as to assay type: functional, cell-based
One test has as its system HeLa. Kind of test: Cytotoxicity against human HeLa cells after 72 hrs by WST-1 colorimetric test. In a few lines:
(§1)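 WST-1 colorimetric readout, based on cleavage by mitochondrial dehydrogenases. A2058 (4000 cells/well) or HeLa (3000 cells/well) left overnight at 37°C in 5% CO₂, then exposed to compounds at 0–150 μM for 72 h. WST-1 added for 2 h, absorbance at 450 nm read against a background control. Means of at least two independent experiments in triplicate.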
On the technique in general: Formazan colour is commonly taken as a measure of viable cells.

The test system of another test is A2058. Kind of test: Cytotoxicity against human A2058 cells after 72 hrs by WST-1 colorimetric test. The note with it: for pIC50: A2058, 72 h. In a few lines:
as §1

Test [1] is described as follows: (§2) Antiproliferative activity against v-Src transformed mouse NIH 3T3 fibroblast after 72 hrs. The note with it: NIH3T3, 72 h. In outline:
(§3)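 NIH 3T3/v-Src fibroblasts seeded at 10⁵/well, left overnight at 37°C in 5% CO₂. Compound exposure 0–150 μM for 72 h. Cells then washed in PBS, trypsinised and counted in a particle counter. Means of at least two independent experiments run in duplicate. IC₅₀ taken from a sigmoidal dose-response fit.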

For test [2], the system named is NIH3T3. The description is as §2. In outline: as §3
The test system of test [3] is NIH3T3. Nature of the test: Antiproliferative activity against v-Src transformed mouse NIH 3T3 fibroblast at 150 uM after 72 hrs. In outline:
as §3

By pIC50 is commonly meant the negative decadic logarithm of the IC50, by convention in mol/L. Read a high pIC50 as a small IC50. Consider `C[C@@H]1N=C(c2ccccc2)c2ccccc2N(Cc2ccc(OP(=O)(O)OCc3ccccc3)cc2)C1=O`, for which the pIC50 with HeLa is 4.39; in the test with A2058 it was 4.21; in test [1], 4.31.
For the compound `NCCCC[C@@H]1N=C(c2ccccc2)c2ccccc2N(Cc2ccc(CP(=O)(O)O)cc2)C1=O`, the outcome in the test on HeLa, in the test with A2058 and in the test with NIH3T3 [2] was inactive.
Turning to `NCCCC[C@@H]1N=C(c2ccccc2)c2ccccc2N(Cc2ccc(OP(=O)(O)O)cc2)C1=O`, the figures for the pIC50 (with HeLa; with A2058; in test [1]) were at most 4.10, 4.47 and at most 4.10, respectively.
Take `C[C@@H]1N=C(c2ccccc2)c2ccccc2NC1=O`: the result with HeLa, with A2058 and in the test on NIH3T3 [3] was inactive.
As to `CN1C(=O)CN=C(c2ccc(Cl)cc2)c2cc(Cl)ccc21` [RO-54864], the figures for the pIC50 (in the test on HeLa; with A2058; in test [1]) were at most 4.00, at most 4.00 and 4.50, respectively.
Turning to `C[C@@H]1N=C(c2ccccc2)c2ccccc2N(Cc2ccc(CP(=O)(O)O)cc2)C1=O`, the result in the test with HeLa, in the test on A2058 and in the test with NIH3T3 [2] was inactive.
For the compound `C[C@@H]1N=C(c2ccccc2)c2ccccc2N(Cc2ccc(OP(=O)(O)O)cc2)C1=O`, the pIC50 with HeLa was 4.67; in the test on A2058, 4.54; in test [1], 4.44.
Regarding `C[C@@H]1N=C(c2ccccc2)c2ccccc2N(Cc2ccc(O)cc2)C1=O`, the pIC50 in the test on HeLa was 4.53; in the test on A2058, 4.57; in test [1], 4.41.
